Active and inactive are the calls of the source. No cut-off for these calls is given here.
Assays:
[1] = test system: K562; test: Growth inhibition of human K562 cells at 10 uM; format: functional, cell-based
Method in brief: (§1)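 Human tumor cell line panel (59 lines across leukemia, melanoma, non-small cell lung, colon, CNS, ovarian, renal, prostate, breast) treated at a single 10 uM concentration; growth inhibition recorded per line.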

[2] = test system: RXF 393; test: Growth inhibition of human RXF393 cells at 10 uM; format: functional, cell-based; method in brief: as §1
[3] = test system: CCRF-CEM; test: Growth inhibition of human CEM cells after 3 days; format: functional, cell-based; conditions: 72 h
Method in brief: (§2)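 Human CEM and Molt 4/C8 T-lymphocytes were grown for three days with or without serial dilutions of the compound. IC50 is the concentration that inhibits cell growth by 50%.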

[4] = test system: DU-145; test: Growth inhibition of human DU145 cells at 10 uM; format: functional, cell-based; method in brief: as §1
[5] = test system: NCI-H522; test: Growth inhibition of human NCI-H522 cells at 10 uM; format: functional, cell-based; method in brief: as §1
[6] = test system: HL-60; test: Cytotoxicity against human HL60 cells after 48 hrs; format: functional; conditions: HL-60, 48 h
[7] = test system: MDA-MB-468; test: Growth inhibition of human MDA-MB-468 cells at 10 uM; format: functional, cell-based; method in brief: as §1
[8] = test system: HCT-15; test: Growth inhibition of human HCT15 cells at 10 uM; format: functional, cell-based; method in brief: as §1
[9] = Cytotoxicity against human HPLF cells after 48 hrs; format: cell-based
[10] = test system: UO-31; test: Growth inhibition of human UO31 cells at 10 uM; format: functional, cell-based; method in brief: as §1
[11] = test system: HCT-116; test: Growth inhibition of human HCT116 cells at 10 uM; format: functional, cell-based; method in brief: as §1
[12] = test system: OVCAR-4; test: Growth inhibition of human OVCAR4 cells at 10 uM; format: functional, cell-based; method in brief: as §1
[13] = test system: SW-620; test: Growth inhibition of human SW620 cells at 10 uM; format: functional, cell-based; method in brief: as §1
[14] = test system: NCI/ADR-RES; test: Growth inhibition of human NCI/ADR-RES cells at 10 uM; format: functional, cell-based; method in brief: as §1
[15] = test system: IGROV-1; test: Growth inhibition of human IGROV1 cells at 10 uM; format: functional, cell-based; method in brief: as §1
[16] = target: T1, ATP-dependent translocase ABCB1 (Homo sapiens, UniProt P08183); test: Reversal of P-glycoprotein-mediated multidrug resistance in human MDR1 gene transfected mouse L5178Y cells assessed as fluorescence activity ratio at 200 uM by rhodamine 123 accumulation assay; format: cell-based
T1 sequence (P08183 whole entry): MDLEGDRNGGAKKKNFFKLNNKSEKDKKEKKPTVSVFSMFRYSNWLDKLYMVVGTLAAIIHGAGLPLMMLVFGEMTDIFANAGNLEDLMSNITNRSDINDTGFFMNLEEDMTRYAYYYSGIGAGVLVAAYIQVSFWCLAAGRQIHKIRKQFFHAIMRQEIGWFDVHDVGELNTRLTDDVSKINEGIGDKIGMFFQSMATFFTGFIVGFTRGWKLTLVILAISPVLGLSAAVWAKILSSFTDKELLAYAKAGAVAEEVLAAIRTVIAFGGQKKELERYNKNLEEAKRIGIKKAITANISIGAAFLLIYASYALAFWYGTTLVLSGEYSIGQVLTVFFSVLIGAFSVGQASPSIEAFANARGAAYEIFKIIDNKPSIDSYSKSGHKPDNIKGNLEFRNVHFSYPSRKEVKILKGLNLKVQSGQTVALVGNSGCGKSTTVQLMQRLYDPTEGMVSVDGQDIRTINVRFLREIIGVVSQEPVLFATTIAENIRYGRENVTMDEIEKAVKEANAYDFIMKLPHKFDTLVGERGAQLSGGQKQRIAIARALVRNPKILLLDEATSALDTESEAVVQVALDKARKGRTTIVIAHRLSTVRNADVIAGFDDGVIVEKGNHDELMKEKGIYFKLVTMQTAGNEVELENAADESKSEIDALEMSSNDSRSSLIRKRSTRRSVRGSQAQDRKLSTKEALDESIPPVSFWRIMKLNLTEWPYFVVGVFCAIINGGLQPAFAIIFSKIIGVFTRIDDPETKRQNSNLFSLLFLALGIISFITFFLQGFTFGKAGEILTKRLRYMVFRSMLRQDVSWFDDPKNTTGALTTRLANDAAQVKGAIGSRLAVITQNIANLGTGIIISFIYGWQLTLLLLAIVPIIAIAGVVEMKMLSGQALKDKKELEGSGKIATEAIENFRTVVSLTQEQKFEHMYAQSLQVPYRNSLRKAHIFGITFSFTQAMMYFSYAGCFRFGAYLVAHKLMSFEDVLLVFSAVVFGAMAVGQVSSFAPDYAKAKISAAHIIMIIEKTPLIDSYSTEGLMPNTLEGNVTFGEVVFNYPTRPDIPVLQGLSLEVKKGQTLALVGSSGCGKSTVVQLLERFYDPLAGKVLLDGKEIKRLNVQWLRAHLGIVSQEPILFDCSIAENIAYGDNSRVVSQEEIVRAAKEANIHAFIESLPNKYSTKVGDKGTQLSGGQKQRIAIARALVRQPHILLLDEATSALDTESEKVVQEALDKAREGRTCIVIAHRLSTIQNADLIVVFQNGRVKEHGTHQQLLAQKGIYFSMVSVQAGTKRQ
Method in brief: (§3)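 Murine L-5178Y lymphoma cells transfected with human MDR1 gene (P-gp-overexpressing), alongside parental cells, treated or untreated with compound; rhodamine 123 accumulation measured by fluorescence; FAR = ratio of fluorescence intensity in treated versus untreated cells, values above 1 taken as MDR reversal.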

[17] = test system: SF-295; test: Growth inhibition of human SF295 cells at 10 uM; format: functional, cell-based; method in brief: as §1
[18] = Cytotoxicity against human HPC cells after 48 hrs; format: cell-based
[19] = test system: EKVX; test: Growth inhibition of human EKVX cells at 10 uM; format: functional, cell-based; method in brief: as §1
[20] = test system: LOX IMVI; test: Growth inhibition of human LOXIMVI cells at 10 uM; format: functional, cell-based; method in brief: as §1
[21] = test system: NCI-H460; test: Growth inhibition of human NCI-H460 cells at 10 uM; format: functional, cell-based; method in brief: as §1
[22] = test system: HSC-4; test: Cytotoxicity against human HSC4 cells after 48 hrs; format: functional; conditions: HSC-4, 48 h
[23] = test system: T47D; test: Growth inhibition of human T47D cells at 10 uM; format: functional, cell-based; method in brief: as §1
[24] = Cytotoxicity against human HGF cells after 48 hrs; format: cell-based
[25] = test system: RPMI8266; test: Growth inhibition of human […] cells at 10 uM; format: functional, cell-based; method in brief: as §1
[26] = test system: Hs-578T; test: Growth inhibition of human Hs 578T cells at 10 uM; format: functional, cell-based; method in brief: as §1
[27] = test system: SNB-75; test: Growth inhibition of human SNB75 cells at 10 uM; format: functional, cell-based; method in brief: as §1
[28] = test system: M14; test: Growth inhibition of human M14 cells at 10 uM; format: functional, cell-based; method in brief: as §1
[29] = test system: CAKI-1; test: Growth inhibition of human Caki1 cells at 10 uM; format: functional, cell-based; method in brief: as §1
[30] = test system: OVCAR-3; test: Growth inhibition of human OVCAR-3 cells at 10 uM; format: functional, cell-based; method in brief: as §1
[31] = test system: OVCAR-8; test: Growth inhibition of human OVCAR8 cells at 10 uM; format: functional, cell-based; method in brief: as §1
[32] = test system: U-251; test: Growth inhibition of human U251 cells at 10 uM; format: functional, cell-based; method in brief: as §1
[33] = test system: NCI-H23; test: Growth inhibition of human NCI-H23 cells at 10 uM; format: functional, cell-based; method in brief: as §1
[34] = test system: A498; test: Growth inhibition of human A498 cells at 10 uM; format: functional, cell-based; method in brief: as §1
[35] = test system: A549; test: Growth inhibition of human A549 cells at 10 uM; format: functional, cell-based; method in brief: as §1
[36] = test system: HSC-3; test: Cytotoxicity against human HSC3 cells after 48 hrs; format: functional; conditions: HSC-3, 48 h
[37] = test system: UACC-62; test: Growth inhibition of human UACC62 cells at 10 uM; format: functional, cell-based; method in brief: as §1
[38] = test system: HSC-2; test: Cytotoxicity against human HSC2 cells after 48 hrs; format: functional; conditions: HSC-2, 48 h
[39] = test system: PC-3; test: Growth inhibition of human PC3 cells at 10 uM; format: functional, cell-based; method in brief: as §1
[40] = test system: MCF7; test: Growth inhibition of human MCF7 cells at 10 uM; format: functional, cell-based; method in brief: as §1
[41] = test system: HL-60; test: Growth inhibition of human HL60 cells at 10 uM; format: functional, cell-based; method in brief: as §1
[42] = target: T1, ATP-dependent translocase ABCB1; test: Reversal of P-glycoprotein-mediated multidrug resistance in human MDR1 gene transfected mouse L5178Y cells assessed as fluorescence activity ratio at 20 uM by rhodamine 123 accumulation assay; format: cell-based; method in brief: as §3
[43] = test system: MDA-MB-435; test: Growth inhibition of human MDA-MB-435 cells at 10 uM; format: functional, cell-based; method in brief: as §1
[44] = test system: HCC 2998; test: Growth inhibition of human HCC2998 cells at 10 uM; format: functional, cell-based; method in brief: as §1
[45] = test system: CCRF-CEM; test: Growth inhibition of human CCRF-CEM cells at 10 uM; format: functional, cell-based; method in brief: as §1
[46] = Growth inhibition of human Molt4/C8 cells after 3 days; format: functional, cell-based; conditions: MOLT-4, 72 h; method in brief: as §2
[47] = test system: HOP-92; test: Growth inhibition of human HOP92 cells at 10 uM; format: functional, cell-based; method in brief: as §1

COc1ccc(/C=C/C(=O)c2c(C)[n+]([O-])c3ccccc3[n+]2[O-])cc1
growth inhibition (GI) [1]: Active
growth inhibition (GI) [2]: Active
IC50 [3]: 27.6 µM
growth inhibition (GI) [4]: Active
growth inhibition (GI) [5]: Active
CC50 [6]: 16 µM
growth inhibition (GI) [7]: Active
growth inhibition (GI) [8]: Active
CC50 at 48 h [9]: 93 µM
growth inhibition (GI) [10]: Active
growth inhibition (GI) [11]: Active
growth inhibition (GI) [12]: Active
growth inhibition (GI) [13]: Active
growth inhibition (GI) [14]: Active
growth inhibition (GI) [15]: Active
Ratio [16]: 31.7
growth inhibition (GI) [17]: Active
CC50 at 48 h [18]: 92 µM
growth inhibition (GI) [19]: Active
growth inhibition (GI) [20]: Active
growth inhibition (GI) [21]: Active
CC50 [22]: 11 µM
growth inhibition (GI) [23]: Active
CC50 at 48 h [24]: 52 µM
growth inhibition (GI) [25]: Active
growth inhibition (GI) [26]: Active
growth inhibition (GI) [27]: Active
growth inhibition (GI) [28]: Active
growth inhibition (GI) [29]: Active
growth inhibition (GI) [30]: Active
growth inhibition (GI) [31]: Active
growth inhibition (GI) [32]: Active
growth inhibition (GI) [33]: Active
growth inhibition (GI) [34]: Active
growth inhibition (GI) [35]: Active
CC50 [36]: 23 µM
growth inhibition (GI) [37]: Active
CC50 [38]: 20 µM
growth inhibition (GI) [39]: Active
growth inhibition (GI) [40]: Active
growth inhibition (GI) [41]: Active
Ratio [42]: 4.25
growth inhibition (GI) [43]: Active
growth inhibition (GI) [44]: Active
growth inhibition (GI) [45]: Active
IC50 [46]: 25.8 µM
growth inhibition (GI) [47]: Active

— ChEMBL document CHEMBL1137767, “2-(3-Aryl-2-propenoyl)-3-methylquinoxaline-1,4-dioxides: a novel cluster of tumor-specific cytotoxins which reverse multidrug resistance” (Bioorg Med Chem, 2009)
